Measurements taken from ChEMBL document CHEMBL1828575, “Design, synthesis and antiproliferative activities of biarylolefins based on polyhydroxylated and carbohydrate scaffolds” (Eur J Med Chem, 2011).

Legend:
Assay type in all cases: functional
SF-295 = experiment: Cytotoxicity against human SF295 cells assessed as cellular growth at 10 uM after 48 hrs by SRB assay
Method in brief: (§1)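 NCI-60 panel lines grown in RPMI 1640 with 5% FBS and 2 mM L-glutamine. Plated at 5000–40,000 cells/well and preincubated 24 h at 37 °C, 5% CO₂, with time-zero plates fixed in TCA. Compounds, dissolved in DMSO and diluted in medium, were applied for 48 h. Cells were TCA-fixed (10% final for adherent, 16% for suspension) and stained with 0.4% SRB in 1% acetic acid. Dye was solubilised in 10 mM Tris base and read at 515 nm; growth was expressed as a percentage of untreated control.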

SW-620 [1] = experiment: Cytotoxicity against human SW620 cells assessed as cellular growth at 10 uM after 48 hrs by SRB assay
HCT-15 [2] = experiment: Cytotoxicity against human HCT15 cells at 10^-5 M after 72 hrs by MTS assay; conditions: HCT-15, 72 h, read-out: GI
Method in brief: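 Cells grown in RPMI with 10% fetal calf serum, penicillin, streptomycin and fungizone under 5% CO₂. Plated in 96-well plates and dosed 24 h later with compound in DMSO (1% final DMSO; controls got DMSO alone). After 72 h, MTS was added for 3 h at 37 °C and A490 read. Inhibition = (1 − OD treated/OD control) × 100, in triplicate.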

HL-60(TB) = experiment: Cytotoxicity against human HL-60(TB) cells assessed as cellular growth at 10 uM after 48 hrs by SRB assay
RPMI-8226 = experiment: Cytotoxicity against human RPMI8226 cells assessed as cellular growth at 10 uM after 48 hrs by SRB assay; method in brief: as §1
HCT-116 = experiment: Cytotoxicity against human HCT116 cells assessed as cellular growth at 10 uM after 48 hrs by SRB assay
Method in brief: (§2)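 NCI60 single-dose screen of cells in RPMI 1640 with 5% FBS and 2 mM L-glutamine, preincubated 24 h at 37 °C, 5% CO₂. Cells were then exposed 48 h to compound added from DMSO stock. TCA-fixed, stained with 0.4% SRB in 1% acetic acid, dye solubilised in 10 mM Tris base and read at 515 nm. Growth is given as percent of untreated control.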

MDA-MB-435 [3] = experiment: Cytotoxicity against human MDA-MB-435 cells assessed as cellular growth at 10 uM after 48 hrs by SRB assay; method in brief: as §1
SK-MEL-2 = experiment: Cytotoxicity against human SK-MEL-2 cells assessed as cellular growth at 10 uM after 48 hrs by SRB assay; method in brief: as §1
UACC-62 = experiment: Cytotoxicity against human UACC62 cells assessed as cellular growth at 10 uM after 48 hrs by SRB assay; method in brief: as §1
NCI/ADR-RES = experiment: Cytotoxicity against human NCI/ADR-RES cells assessed as cellular growth at 10 uM after 48 hrs by SRB assay; method in brief: as §1
SK-OV-3 [4] = experiment: Cytotoxicity against human SKOV3 cells assessed as cellular growth at 10 uM after 48 hrs by SRB assay; method in brief: as §1
T47D = experiment: Cytotoxicity against human T47D cells assessed as cellular growth at 10 uM after 48 hrs by SRB assay; method in brief: as §1
HOP-92 = experiment: Antitumor activity against human HOP92 cells after 48 hrs by SRB assay; conditions: HOP-92, 48 h; for CC50: read-out: LC50 (the source's name)
Method in brief: (§3)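 NCI60 panel in RPMI 1640 with 5% FBS and 2 mM L-glutamine. Cells were plated at 5000–40,000/well by doubling time, held 24 h, then time-zero plates were TCA-fixed. Five concentrations (10-fold or half-log dilutions of DMSO stocks) were applied for 48 h at 37 °C, 5% CO2. Cells were fixed with cold TCA (10% final adherent, 16% suspension) and stained with 0.4% SRB. Bound dye was dissolved in 10 mM Tris and read at 515 nm. GI50, TGI and LC50 were calculated per line.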

MDA-MB-435 [5] = experiment: Antitumor activity against human MDA-MB-435 cells after 48 hrs by SRB assay; conditions: MDA-MB-435, 48 h; for CC50: read-out: LC50 (the source's name); method in brief: as §3
A498 = experiment: Antitumor activity against human A498 cells after 48 hrs by SRB assay; conditions: A498, 48 h; method in brief: as §3
SK-OV-3 [6] = experiment: Antitumor activity against human SKOV3 cells after 48 hrs by SRB assay; conditions: SK-OV-3, 48 h
Method in brief: (§4)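 NCI60 panel cells grown in RPMI 1640 with 5% FBS and 2 mM L-glutamine, plated at 5000–40,000 cells/well and preincubated 24 h at 37 °C, 5% CO₂. Compound was added from DMSO at five concentrations, 10-fold or 1/2 log dilutions, then incubated 48 h.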

SW-620 [7] = experiment: Antitumor activity against human SW620 cells after 48 hrs by SRB assay; conditions: SW-620, 48 h; method in brief: as §4
HCC 2998 = experiment: Antitumor activity against human HCC2998 cells after 48 hrs by SRB assay; conditions: HCC 2998, 48 h; method in brief: as §3
IGROV-1 = experiment: Cytotoxicity against human IGROV1 cells assessed as cellular growth at 10 uM after 48 hrs by SRB assay; method in brief: as §2
Malme-3M = experiment: Cytotoxicity against human MALME-3M cells assessed as cellular growth at 10 uM after 48 hrs by SRB assay; method in brief: as §1
MCF7 = experiment: Cytotoxicity against human MCF7 cells assessed as cellular growth at 10 uM after 48 hrs by SRB assay; method in brief: as §1
HCT-15 [8] = experiment: Antiproliferative activity against human HCT15 cells after 48 hrs by SRB assay; conditions: HCT-15, 48 h
Method in brief: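 NCI60 screen: cells grown in RPMI 1640 with 5% FBS and 2 mM L-glutamine, plated at 5000–40,000 cells/well by doubling time, preincubated 24 h at 37 °C with 5% CO2. Compounds were diluted from DMSO stocks and given for 48 h, at five concentrations for dose response. A time-zero plate was TCA-fixed. Cells were TCA-fixed, stained with 0.4% SRB and read at 515 nm, with growth expressed relative to untreated controls.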

[9] = read-out: LC50 (the source's name)
[10] = read-out: pLC50 (the source's name) (converted)

Work on COc1ccc(/C(=C2/O[C@@H]([C@H]3COC(C)(C)O3)[C@H]3OC(C)(C)O[C@@H]23)c2cc(OC)c(OC)c(OC)c2)cc1O yielded an Activity (SF-295) of 85.23%, an Activity (SW-620 [1]) of 15.44% and an inhibition of growth at 10 µM (HCT-15 [2]) of 66%. For the same molecule, the Activity (HL-60(TB)) was 20.71%, the Activity (RPMI-8226) was 63.56% and the Activity (HCT-116) was 53.99%. For the same molecule, the Activity (MDA-MB-435 [3]) was 44.7%, the Activity (SK-MEL-2) was 103.26% and the Activity (UACC-62) was 93.16%. It also gave an Activity (NCI/ADR-RES) of 10.1%, an Activity (SK-OV-3 [4]) of 36.02% and an Activity (T47D) of 120.98%. It also gave a GI50 (HOP-92) of 5.45 µM, a TGI (HOP-92) of 31.8 µM and a CC50 (HOP-92) greater than 100 µM. The GI50 (MDA-MB-435 [5]) was 1.48 µM, the TGI (MDA-MB-435 [5]) was 3.7 µM and the CC50 (MDA-MB-435 [5]) was greater than 100 µM. The GI50 (A498; read-out: GI50) was 3.57 µM, the CC50 (A498; [9]) was greater than 100 µM and the TGI (A498; read-out: TGI) was greater than 100 µM. For the same molecule, the GI50 (A498; read-out: pGI50 (converted)) was 35.5 µM, the CC50 (A498; [10]) was greater than 100 µM and the TGI (A498; read-out: pTGI (converted)) was greater than 100 µM. For the same molecule, the GI50 (SK-OV-3 [6]; read-out: GI50) was 4.11 µM, the CC50 (SK-OV-3 [6]; [9]) was greater than 100 µM and the TGI (SK-OV-3 [6]; read-out: TGI) was 3.85 µM. It also gave a GI50 (SK-OV-3 [6]; read-out: pGI50 (converted)) of 4.68 µM, a CC50 (SK-OV-3 [6]; [10]) greater than 100 µM and a TGI (SK-OV-3 [6]; read-out: pTGI (converted)) of 18.6 µM. It also gave a GI50 (SW-620 [7]; read-out: GI50) of 4.05 µM, a CC50 (SW-620 [7]; [9]) greater than 100 µM and a TGI (SW-620 [7]; read-out: TGI) greater than 100 µM. For the same molecule, the GI50 (SW-620 [7]; read-out: pGI50 (converted)) was 4.07 µM, the CC50 (SW-620 [7]; [10]) was greater than 100 µM and the TGI (SW-620 [7]; read-out: pTGI) was greater than 100 µM. The GI50 (HCC 2998; read-out: GI50) was 1.32 µM, the CC50 (HCC 2998; [9]) was greater than 100 µM and the TGI (HCC 2998; read-out: TGI) was greater than 100 µM. For the same molecule, the GI50 (HCC 2998; read-out: pGI50 (converted)) was 20.9 µM, the CC50 (HCC 2998; [10]) was greater than 100 µM and the TGI (HCC 2998; read-out: pTGI (converted)) was greater than 100 µM.
With COc1cc(/C(=C2\O[C@@H]([C@H]3COC(C)(C)O3)[C@H]3OC(C)(C)O[C@@H]23)c2ccc3ccccc3c2)cc(OC)c1OC the Activity (IGROV-1) was -21.44%, the Activity (Malme-3M) was -25.39% and the Activity (MCF7) was 22.8%. For the same molecule, the Activity (SF-295) was 48.59%, the Activity (HL-60(TB)) was 59.17% and the Activity (RPMI-8226) was 36.83%. The Activity (HCT-116) was 58.36%, the Activity (MDA-MB-435 [3]) was 26.19% and the Activity (SK-MEL-2) was -49.67%. For the same molecule, the Activity (UACC-62) was 46.5%, the Activity (NCI/ADR-RES) was 25.91% and the Activity (SK-OV-3 [4]) was 51.39%. The GI50 (HOP-92) was 2.67 µM, the TGI (HOP-92) was 13.3 µM and the CC50 (HOP-92) was greater than 100 µM. It also gave a GI50 (MDA-MB-435 [5]) of 3.61 µM, a TGI (MDA-MB-435 [5]) of 17.5 µM and a CC50 (MDA-MB-435 [5]) greater than 100 µM. For the same molecule, the GI50 (A498; read-out: GI50) was 17.8 µM, the CC50 (A498; [9]) was greater than 100 µM and the TGI (A498; read-out: TGI) was 74.6 µM. For the same molecule, the GI50 (A498; read-out: pGI50 (converted)) was 4.37 µM, the CC50 (A498; [10]) was greater than 100 µM and the TGI (A498; read-out: pTGI (converted)) was greater than 100 µM. It also gave a GI50 (SK-OV-3 [6]; read-out: GI50) of 4.37 µM, a CC50 (SK-OV-3 [6]; [9]) greater than 100 µM and a TGI (SK-OV-3 [6]; read-out: TGI) greater than 100 µM. For the same molecule, the GI50 (SK-OV-3 [6]; read-out: pGI50 (converted)) was 17.8 µM, the CC50 (SK-OV-3 [6]; [10]) was greater than 100 µM and the TGI (SK-OV-3 [6]; read-out: pTGI (converted)) was greater than 100 µM. For the same molecule, the GI50 (SW-620 [7]; read-out: GI50) was 4.31 µM, the CC50 (SW-620 [7]; [9]) was greater than 100 µM and the TGI (SW-620 [7]; read-out: TGI) was greater than 100 µM. The GI50 (SW-620 [7]; read-out: pGI50 (converted)) was 4.27 µM, the CC50 (SW-620 [7]; [10]) was greater than 100 µM and the TGI (SW-620 [7]; read-out: pTGI) was greater than 100 µM. It also gave a GI50 (HCC 2998; read-out: GI50) of 6.47 µM, a CC50 (HCC 2998; [9]) greater than 100 µM and a TGI (HCC 2998; read-out: TGI) greater than 100 µM. For the same molecule, the GI50 (HCC 2998; read-out: pGI50 (converted)) was 6.46 µM, the CC50 (HCC 2998; [10]) was greater than 100 µM and the TGI (HCC 2998; read-out: pTGI (converted)) was greater than 100 µM. The CC50 (HCT-15 [8]; [9]) was greater than 100 µM and the CC50 (HCT-15 [8]; [10]) was greater than 100 µM.
